In ChEMBL document CHEMBL1137333, “Synthesis, radiosynthesis, and biological evaluation of carbon-11 labeled 2beta-carbomethoxy-3beta-(3'-((Z)-2-haloethenyl)phenyl)nortropanes: candidate radioligands for in vivo imaging of the serotonin transporter with positron emission tomography” (J Med Chem, 2006):

Legend:
Cynomolgus monkey [1] = experiment: Ratio of uptake in caudate to cerebellum of anesthetized cynomolgus monkey after 105 mins; assay type: ADME, organism-based; details: in vivo, 1.75 h
Method in brief: (§1)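 Baseline microPET (Concorde P4) in anesthetized cynomolgus monkey after injection of the [11C]-labelled tracer. Regional time-activity curves were taken, and each region's uptake was divided by cerebellum uptake (low-SERT reference) at 65, 85 and 105 min postinjection.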

Cynomolgus monkey [2] = experiment: Uptake in anesthetized cynomolgus monkey cerebellum after 0.5 mins; assay type: ADME, organism-based; details: in vivo
Method in brief: (§2)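 Baseline microPET (Concorde P4) regional brain time-activity curves in anesthetized cynomolgus monkey following injection of the [11C]-labelled tracer, with radioactivity followed over the scan.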

Cynomolgus monkey [3] = experiment: Uptake in anesthetized cynomolgus monkey frontal after 0.5 mins; assay type: ADME, organism-based, Frontal cortex; details: in vivo; method in brief: as §2
Cynomolgus monkey [4] = experiment: Ratio of uptake in putamen to cerebellum of anesthetized cynomolgus monkey after 85 mins; assay type: ADME, organism-based; details: in vivo; method in brief: as §1
Cynomolgus monkey [5] = experiment: Uptake in anesthetized cynomolgus monkey medulla after 22.5 mins; assay type: ADME, organism-based, Medulla of organ; details: in vivo, 0.375 h
Method in brief: (§3)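 Baseline microPET scan (P4 scanner) of anesthetized cynomolgus monkeys after injection of the carbon-11 labelled nortropane tracer. Two baseline studies were run per tracer. Radioactivity was followed over time in regional brain time-activity curves.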

Cynomolgus monkey [6] = experiment: Uptake in anesthetized cynomolgus monkey putamen after 9.5 mins; assay type: ADME, organism-based; details: in vivo
Method in brief: (§4)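 Baseline microPET (Concorde P4) scan in anesthetized cynomolgus monkeys after injection of the carbon-11 labeled tracer, with no chase drug. Regional brain time-activity curves were followed over the scan. Tracer radiochemical purity and specific activity were determined by analytical HPLC at the time of injection.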

Cynomolgus monkey [7] = experiment: Uptake in anesthetized cynomolgus monkey midbrain after 0.5 mins; assay type: ADME, organism-based; details: in vivo; method in brief: as §3
Cynomolgus monkey [8] = experiment: Uptake in anesthetized cynomolgus monkey putamen after 35.0 mins; assay type: ADME, organism-based; details: in vivo; method in brief: as §4
Cynomolgus monkey [9] = experiment: Uptake in anesthetized cynomolgus monkey pons after 125.0 mins; assay type: ADME, organism-based; details: in vivo; method in brief: as §4
Cynomolgus monkey [10] = experiment: Ratio of uptake in medulla to cerebellum of anesthetized cynomolgus monkey after 65 mins; assay type: ADME, organism-based; details: in vivo; method in brief: as §1
Cynomolgus monkey [11] = experiment: Uptake in anesthetized cynomolgus monkey frontal after 9.5 mins; assay type: ADME, organism-based, Frontal cortex; details: in vivo; method in brief: as §3
Cynomolgus monkey [12] = experiment: Uptake in anesthetized cynomolgus monkey putamen after 27.5 mins; assay type: ADME, organism-based; details: in vivo; method in brief: as §4
Cynomolgus monkey [13] = experiment: Uptake in anesthetized cynomolgus monkey midbrain after 35.0 mins; assay type: ADME, organism-based; details: in vivo; method in brief: as §3
Cynomolgus monkey [14] = experiment: Ratio of uptake in putamen to cerebellum of anesthetized cynomolgus monkey after 65 mins; assay type: ADME, organism-based; details: in vivo; method in brief: as §1
Cynomolgus monkey [15] = experiment: Ratio of uptake in caudate to cerebellum of anesthetized cynomolgus monkey after 65 mins; assay type: ADME, organism-based; details: in vivo; method in brief: as §1
Cynomolgus monkey [16] = experiment: Ratio of uptake in midbrain to cerebellum of anesthetized cynomolgus monkey after 105 mins; assay type: ADME, organism-based; details: in vivo, 1.75 h; method in brief: as §1
Cynomolgus monkey [17] = experiment: Uptake in anesthetized cynomolgus monkey cerebellum after 1.5 mins; assay type: ADME, organism-based; details: in vivo, 0.025 h; method in brief: as §2
Cynomolgus monkey [18] = experiment: Uptake in anesthetized cynomolgus monkey cerebellum after 35.0 mins; assay type: ADME, organism-based, Macaca mulatta; details: rhesus monkey, in vivo; method in brief: as §2
Cynomolgus monkey [19] = experiment: Uptake in anesthetized cynomolgus monkey putamen after 75.0 mins; assay type: ADME, organism-based; details: in vivo, 1.25 h; method in brief: as §4
Cynomolgus monkey [20] = experiment: Uptake in anesthetized cynomolgus monkey medulla after 0.5 mins; assay type: ADME, organism-based, Medulla of organ; details: in vivo; method in brief: as §3
Cynomolgus monkey [21] = experiment: Uptake in anesthetized cynomolgus monkey medulla after 105.0 mins; assay type: ADME, organism-based, Medulla of organ; details: in vivo, 1.75 h; method in brief: as §3
Cynomolgus monkey [22] = experiment: Uptake in anesthetized cynomolgus monkey midbrain after 95.0 mins; assay type: ADME, organism-based; details: in vivo; method in brief: as §3
Cynomolgus monkey [23] = experiment: Uptake in anesthetized cynomolgus monkey frontal after 4.5 mins; assay type: ADME, organism-based, Frontal cortex; details: in vivo, 0.075 h; method in brief: as §3
Cynomolgus monkey [24] = experiment: Uptake in anesthetized cynomolgus monkey putamen after 125.0 mins; assay type: ADME, organism-based; details: in vivo; method in brief: as §4
Cynomolgus monkey [25] = experiment: Ratio of uptake in medulla to cerebellum of anesthetized cynomolgus monkey after 85 mins; assay type: ADME, organism-based; details: in vivo; method in brief: as §1
Cynomolgus monkey [26] = experiment: Uptake in anesthetized cynomolgus monkey cerebellum after 125.0 mins; assay type: ADME, organism-based, Macaca mulatta; details: rhesus monkey, in vivo; method in brief: as §2
Cynomolgus monkey [27] = experiment: Uptake in anesthetized cynomolgus monkey medulla after 55.0 mins; assay type: ADME, organism-based, Medulla of organ; details: in vivo; method in brief: as §3
Cynomolgus monkey [28] = experiment: Uptake in anesthetized cynomolgus monkey frontal after 3.5 mins; assay type: ADME, organism-based, Frontal cortex; details: in vivo; method in brief: as §3
Cynomolgus monkey [29] = experiment: Uptake in anesthetized cynomolgus monkey caudate after 9.5 mins; assay type: ADME, organism-based, Caudate nucleus; details: in vivo; method in brief: as §2
Cynomolgus monkey [30] = experiment: Uptake in anesthetized cynomolgus monkey frontal after 75.0 mins; assay type: ADME, organism-based, Frontal cortex; details: in vivo, 1.25 h; method in brief: as §3
Cynomolgus monkey [31] = experiment: Uptake in anesthetized cynomolgus monkey pons after 135.0 mins; assay type: ADME, organism-based; details: in vivo, 2.25 h; method in brief: as §4
Cynomolgus monkey [32] = experiment: Uptake in anesthetized cynomolgus monkey thalamus after 115.0 mins; assay type: ADME, organism-based; details: in vivo; method in brief: as §4
Cynomolgus monkey [33] = experiment: Ratio of uptake in putamen to cerebellum of anesthetized cynomolgus monkey after 105 mins; assay type: ADME, organism-based; details: in vivo, 1.75 h; method in brief: as §1
Cynomolgus monkey [34] = experiment: Uptake in anesthetized cynomolgus monkey medulla after 2.5 mins; assay type: ADME, organism-based, Medulla of organ; details: in vivo; method in brief: as §3
Cynomolgus monkey [35] = experiment: Uptake in anesthetized cynomolgus monkey thalamus after 65.0 mins; assay type: ADME, organism-based; details: in vivo; method in brief: as §4
Cynomolgus monkey [36] = experiment: Uptake in anesthetized cynomolgus monkey thalamus after 125.0 mins; assay type: ADME, organism-based; details: in vivo; method in brief: as §4
Cynomolgus monkey [37] = experiment: Uptake in anesthetized cynomolgus monkey occipital after 12.5 mins; assay type: ADME, organism-based, Macaca mulatta, Occipital cortex; details: rhesus monkey, in vivo; method in brief: as §3
Cynomolgus monkey [38] = experiment: Uptake in anesthetized cynomolgus monkey frontal after 105.0 mins; assay type: ADME, organism-based, Frontal cortex; details: in vivo, 1.75 h; method in brief: as §3
Cynomolgus monkey [39] = experiment: Ratio of uptake in thalamus to cerebellum of anesthetized cynomolgus monkey after 105 mins; assay type: ADME, organism-based; details: in vivo, 1.75 h; method in brief: as §1
Cynomolgus monkey [40] = experiment: Uptake in anesthetized cynomolgus monkey caudate after 125.0 mins; assay type: ADME, organism-based, Caudate nucleus; details: in vivo; method in brief: as §2
Cynomolgus monkey [41] = experiment: Uptake in anesthetized cynomolgus monkey thalamus after 135.0 mins; assay type: ADME, organism-based; details: in vivo, 2.25 h; method in brief: as §4
Cynomolgus monkey [42] = experiment: Uptake in anesthetized cynomolgus monkey midbrain after 6.5 mins; assay type: ADME, organism-based; details: in vivo; method in brief: as §3
Cynomolgus monkey [43] = experiment: Ratio of uptake in pons to cerebellum of anesthetized cynomolgus monkey after 65 mins; assay type: ADME, organism-based; details: in vivo; method in brief: as §1
Cynomolgus monkey [44] = experiment: Uptake in anesthetized cynomolgus monkey medulla after 27.5 mins; assay type: ADME, organism-based, Medulla of organ; details: in vivo; method in brief: as §3
Cynomolgus monkey [45] = experiment: Uptake in anesthetized cynomolgus monkey frontal after 135.0 mins; assay type: ADME, organism-based, Frontal cortex; details: in vivo, 2.25 h; method in brief: as §3
Cynomolgus monkey [46] = experiment: Uptake in anesthetized cynomolgus monkey occipital after 0.5 mins; assay type: ADME, organism-based, Occipital cortex; details: in vivo; method in brief: as §3
Cynomolgus monkey [47] = experiment: Uptake in anesthetized cynomolgus monkey occipital after 4.5 mins; assay type: ADME, organism-based, Occipital cortex; details: in vivo, 0.075 h; method in brief: as §3
Cynomolgus monkey [48] = experiment: Uptake in anesthetized cynomolgus monkey pons after 95.0 mins; assay type: ADME, organism-based; details: in vivo; method in brief: as §4
Cynomolgus monkey [49] = experiment: Ratio of uptake in thalamus to cerebellum of anesthetized cynomolgus monkey after 85 mins; assay type: ADME, organism-based; details: in vivo; method in brief: as §1
Cynomolgus monkey [50] = experiment: Uptake in anesthetized cynomolgus monkey putamen after 135.0 mins; assay type: ADME, organism-based; details: in vivo, 2.25 h; method in brief: as §4
Cynomolgus monkey [51] = experiment: Uptake in anesthetized cynomolgus monkey medulla after 4.5 mins; assay type: ADME, organism-based, Medulla of organ; details: in vivo, 0.075 h; method in brief: as §3
Cynomolgus monkey [52] = experiment: Uptake in anesthetized cynomolgus monkey midbrain after 45.0 mins; assay type: ADME, organism-based; details: in vivo, 0.75 h; method in brief: as §3
Cynomolgus monkey [53] = experiment: Uptake in anesthetized cynomolgus monkey putamen after 3.5 mins; assay type: ADME, organism-based; details: in vivo; method in brief: as §4
Cynomolgus monkey [54] = experiment: Uptake in anesthetized cynomolgus monkey medulla after 9.5 mins; assay type: ADME, organism-based, Medulla of organ; details: in vivo; method in brief: as §3
Cynomolgus monkey [55] = experiment: Uptake in anesthetized cynomolgus monkey thalamus after 18.5 mins; assay type: ADME, organism-based; details: in vivo; method in brief: as §4

`[11CH3]OC(=O)[C@@H]1C2CCC(C[C@@H]1c1cccc(/C=C/Br)c1)N2` (stereo not given in full) was tested, and the Ratio (Cynomolgus monkey [1]) was 1.7, the Drug uptake (Cynomolgus monkey [2]) was 0.01 and the Drug uptake (Cynomolgus monkey [3]) was 0.01. It also gave a Ratio (Cynomolgus monkey [4]) of 1.6, a Drug uptake (Cynomolgus monkey [5]) of 6.96 and a Drug uptake (Cynomolgus monkey [6]) of 5.41. For the same compound, the Drug uptake (Cynomolgus monkey [7]) was 0.01, the Drug uptake (Cynomolgus monkey [8]) was 7 and the Drug uptake (Cynomolgus monkey [9]) was 6.47. The Ratio (Cynomolgus monkey [10]) was 1.4, the Drug uptake (Cynomolgus monkey [11]) was 2.85 and the Drug uptake (Cynomolgus monkey [12]) was 6.85. It also gave a Drug uptake (Cynomolgus monkey [13]) of 7.4, a Ratio (Cynomolgus monkey [14]) of 1.5 and a Ratio (Cynomolgus monkey [15]) of 1.4. For the same compound, the Ratio (Cynomolgus monkey [16]) was 1.9, the Drug uptake (Cynomolgus monkey [17]) was 0.35 and the Drug uptake (Cynomolgus monkey [18]) was 5.92. The Drug uptake (Cynomolgus monkey [19]) was 7.45, the Drug uptake (Cynomolgus monkey [20]) was 0.02 and the Drug uptake (Cynomolgus monkey [21]) was 6.81. The Drug uptake (Cynomolgus monkey [22]) was 7.89, the Drug uptake (Cynomolgus monkey [23]) was 1.57 and the Drug uptake (Cynomolgus monkey [24]) was 6.69. For the same compound, the Ratio (Cynomolgus monkey [25]) was 1.6, the Drug uptake (Cynomolgus monkey [26]) was 3.74 and the Drug uptake (Cynomolgus monkey [27]) was 7.31. It also gave a Drug uptake (Cynomolgus monkey [28]) of 1.07, a Drug uptake (Cynomolgus monkey [29]) of 4.35 and a Drug uptake (Cynomolgus monkey [30]) of 3.78. The Drug uptake (Cynomolgus monkey [31]) was 7.4, the Drug uptake (Cynomolgus monkey [32]) was 6.26 and the Ratio (Cynomolgus monkey [33]) was 1.8. The Drug uptake (Cynomolgus monkey [34]) was 1.32, the Drug uptake (Cynomolgus monkey [35]) was 6.39 and the Drug uptake (Cynomolgus monkey [36]) was 6.09. The Drug uptake (Cynomolgus monkey [37]) was 4.08, the Drug uptake (Cynomolgus monkey [38]) was 3.7 and the Ratio (Cynomolgus monkey [39]) was 1.6. The Drug uptake (Cynomolgus monkey [40]) was 5.66, the Drug uptake (Cynomolgus monkey [41]) was 5.83 and the Drug uptake (Cynomolgus monkey [42]) was 4.84. The Ratio (Cynomolgus monkey [43]) was 1.5, the Drug uptake (Cynomolgus monkey [44]) was 7.08 and the Drug uptake (Cynomolgus monkey [45]) was 3.43. The Drug uptake (Cynomolgus monkey [46]) was 0.01, the Drug uptake (Cynomolgus monkey [47]) was 2.14 and the Drug uptake (Cynomolgus monkey [48]) was 8.08. The Ratio (Cynomolgus monkey [49]) was 1.5, the Drug uptake (Cynomolgus monkey [50]) was 6.51 and the Drug uptake (Cynomolgus monkey [51]) was 3.57. The Drug uptake (Cynomolgus monkey [52]) was 7.58, the Drug uptake (Cynomolgus monkey [53]) was 1.96 and the Drug uptake (Cynomolgus monkey [54]) was 5.99. The Drug uptake (Cynomolgus monkey [55]) was 5.21.
